Calls of active or inactive are those of the source. The rule behind the calls is not given here.
Key:
Staphylococcus aureus [1] = test: Antimicrobial activity against Staphylococcus aureus ATCC 25923 assessed as growth inhibition of planktonic forms incubated for 24 hrs; format: organism-based; details: in vitro
Outline: (§1)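 Broth microdilution in tryptic soy broth. Two-fold series 100 to 0.75 μg/mL made from a 1 mg/mL stock in 0.9% NaCl. Inoculum ~10⁶ cfu/mL taken from a 24 h culture, 37 °C 24 h.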

Staphylococcus aureus [2] = test: Antimicrobial activity against Staphylococcus aureus ATCC 6538 assessed as growth inhibition of planktonic forms incubated for 24 hrs; format: organism-based; details: in vitro; outline: as §1
[3] = tested on: Staphylococcus epidermidis; test: Antimicrobial activity against Staphylococcus epidermidis ATCC 12228 assessed as growth inhibition of planktonic forms incubated for 24 hrs; format: organism-based; details: in vitro; outline: as §1
Pseudomonas aeruginosa [4] = test: Antimicrobial activity against Pseudomonas aeruginosa ATCC 15442 assessed as growth inhibition of planktonic forms incubated for 24 hrs; format: organism-based; details: in vitro; outline: as §1
Escherichia coli [5] = test: Antimicrobial activity against Escherichia coli ATCC 25922 assessed as growth inhibition of planktonic forms incubated for 24 hrs; format: organism-based; details: in vitro; outline: as §1
Staphylococcus aureus [6] = test: Antibiofilm activity against Staphylococcus aureus ATCC 25923 incubated for 24 hrs by crystal violet-staining based assay; format: functional
Outline: (§2)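 Biofilm prevention: 0.5 McFarland inoculum (2.5 µL) in 100 µL TSB with 2% w/v glucose, compound present from the start over 100–0.1 µg/mL, 37 °C 24 h. Washed with PBS, stained 0.1% w/v crystal violet 30 min, eluted with 33% v/v acetic acid, read at 570 nm. BIC50 (50% inhibition versus untreated control) derived by linear regression; triplicate, repeated at least twice.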

Staphylococcus aureus [7] = test: Antibiofilm activity against Staphylococcus aureus ATCC 6538 incubated for 24 hrs by crystal violet-staining based assay; format: functional; outline: as §2
[8] = tested on: Staphylococcus epidermidis; test: Antibiofilm activity against Staphylococcus epidermidis ATCC 12228 incubated for 24 hrs by crystal violet-staining based assay; format: functional; outline: as §2
Staphylococcus aureus [9] = test: Antibiofilm activity against 24 hrs preformed biofilm of Staphylococcus aureus ATCC 25923 assessed as dispersion of bacteria incubated for 24 hrs by crystal violet-staining based assay; format: functional, organism-based; details: ATCC 25923, 24 h
Outline: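 Preformed biofilm: 0.5 McFarland suspension (2.5 µl) grown 24 h in TSB with 2% w/v glucose. Wells washed twice with PBS and refilled with fresh TSB, then compound added at graded concentrations starting at or above the planktonic MIC. Incubated a further 24 h at 37 °C, washed, heat-fixed 60 °C 1 h, 0.1% crystal violet 30 min, dye solubilized, A540. Percent inhibition versus untreated growth control; triplicate, repeated at least twice.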

Bacteria = test: Inhibition of recombinant bacterial SrtA at 100 uM using 5-FAM/QXL 520 Sortase as substrate preincubated for 10 mins followed by substrate addition and measured every 5 mins for 60 mins by fluorescence assay
Outline: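 FRET kit assay: 2.5 µg/ml recombinant SrtA, 4 µM fluorescent peptide substrate, compound at 100 µM in 1% DMSO. Compound and enzyme added first, then substrate. Fluorescence (Ex/Em 490/520 nm) recorded every 5 min for 60 min. Substrate without enzyme served as negative control and 4-(hydroxymercuri)benzoic acid as positive control.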

Pseudomonas aeruginosa [10] = test: Antibiofilm activity against Pseudomonas aeruginosa ATCC 15442 assessed as inhibition of biofilm formation at 100 ug/ml incubated for 24 hrs by crystal violet-staining based assay; format: functional; details: ATCC 15442, 24 h
Escherichia coli [11] = test: Antibiofilm activity against Escherichia coli ATCC 25922 assessed as inhibition of biofilm formation at 100 ug/ml incubated for 24 hrs by crystal violet-staining based assay; format: functional; details: ATCC 25922, 24 h
Staphylococcus aureus [12] = test: Antibiofilm activity against Staphylococcus aureus ATCC 25923 assessed as inhibition of biofilm formation at 100 ug/ml incubated for 24 hrs by crystal violet-staining based assay; format: functional; details: ATCC 25923, 24 h
Staphylococcus aureus [13] = test: Antibiofilm activity against Staphylococcus aureus ATCC 6538 assessed as inhibition of biofilm formation at 100 ug/ml incubated for 24 hrs by crystal violet-staining based assay; format: functional; details: ATCC 6538, 24 h

SMILES | MIC (Staphylococcus aureus [1]) [µg/mL] | MIC (Staphylococcus aureus [2]) [µg/mL] | MIC [3] [µg/mL] | MIC (Pseudomonas aeruginosa [4]) [µg/mL] | MIC (Escherichia coli [5]) [µg/mL] | MBIC50 (Staphylococcus aureus [6]) [µM] | MBIC90 (Staphylococcus aureus [6]) [µg/mL] | inhibition (Staphylococcus aureus [6]) | MBIC50 (Staphylococcus aureus [7]) [µM] | inhibition (Staphylococcus aureus [7]) | MBIC50 [8] [µM] | inhibition [8] | IC50 (Staphylococcus aureus [9]) [µg/mL] | inhibition (Bacteria) | inhibition at 100 µg/mL (Pseudomonas aeruginosa [10]) [%] | inhibition at 100 µg/mL (Escherichia coli [11]) [%] | inhibition at 100 µg/mL (Staphylococcus aureus [12]) [%] | inhibition at 100 µg/mL (Staphylococcus aureus [13]) [%]
Br.COc1ccc(OC)c(-c2cn3nc(-c4c[nH]c5ccccc45)sc3n2)c1 | > 100 | > 100 | > 100 | > 100 | > 100 | 1.2 | 36.5 | Dose-dependent effect | 18.5 | Dose-dependent effect | 29.9 | Dose-dependent effect | 142 | inactive | < 15 | < 15 |  | 
Br.Cn1cc(-c2nn3cc(-c4ccccc4)nc3s2)c2cc(Br)ccc21 | > 100 | > 100 | > 100 | > 100 | > 100 |  |  |  |  |  | 21.6 | Dose-dependent effect |  |  | < 15 | < 15 | < 15 | < 15
Br.COc1cccc(-c2cn3nc(-c4cn(C)c5ccc(Cl)cc45)sc3n2)c1 | > 100 | > 100 | > 100 | > 100 | > 100 |  |  |  |  |  | 23.9 | Dose-dependent effect |  |  | < 15 | < 15 | < 15 | < 15

Source: ChEMBL document CHEMBL4339190, “2,6-Disubstituted imidazo[2,1-b][1,3,4]thiadiazole derivatives as potent staphylococcal biofilm inhibitors” (Eur J Med Chem, 2019)
